Results: ChEMBL document CHEMBL3352720, “Novel alkylphospholipid-DTC hybrids as promising agents against endocrine related cancers acting via modulation of Akt-pathway” (Eur J Med Chem, 2014)
One block for each compound: values may come before it. The source made the active and inactive calls. No cut-off for these calls is given here.

Assays:
MCF7 [1] = assay: Potency index, ratio of IC50 for miltefosine to IC50 for test compound against human MCF7 cells by MTT assay; assay type: functional
MCF7 [2] = assay: Induction of apoptosis in human MCF7 cells assessed as late apoptotic cells level at 7 uM incubated for 24 hrs by annexin-V and propidium iodide staining based flow cytometry (reference value: 1.85%); assay type: functional
[3] = Antiproliferative activity against human DU145 cells assessed as inhibition of cell proliferation incubated for 18 hrs followed by MTT addition for 4 hrs by MTT assay; assay type: functional, cell-based; settings: DU-145
Method in brief: (§1)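 MTT assay. Cells were grown in DMEM with 10% FBS at 37 °C, 5% CO2, 90% relative humidity. 1 × 10⁴ cells per well were seeded and held 24 h, then exposed to compounds diluted in culture medium for 18 h. MTT (5 mg/mL stock) was added for a further 4 h.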

MCF7 [4] = assay: Down-regulation of cyclin A2 mRNA expression in human MCF7 cells at 2 to 10 uM incubated for 24 hrs by quantitative real time PCR method; assay type: functional, cell-based
Method in brief: (§2)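 MCF-7 cells in DMEM/10% FBS were treated for 24 h at the indicated concentrations, then harvested, and mRNA levels were determined by qPCR.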

MCF7 [5] = assay: Induction of cell cycle arrest in human MCF7 cells assessed as accumulation at G2/M phase at 7 uM incubated for 24 hrs by propidium iodide staining based FACS assay (reference value: 1.47%); assay type: functional
MDA-MB-231 [6] = assay: Antiproliferative activity against human MDA-MB-231 cells assessed as inhibition of cell proliferation incubated for 18 hrs followed by MTT addition for 4 hrs by MTT assay; assay type: functional, cell-based; method in brief: as §1
MDA-MB-231 [7] = assay: Inhibition of AKT Ser473 phosphorylation in human MDA-MB-231 cells at 2 uM incubated for 24 hrs by Western blotting method; assay type: cell-based
Method in brief: (§3)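 After 24 h treatment, cells were washed in ice-cold PBS and lysed in RIPA buffer. Protein was measured by Bradford, equal amounts run on SDS-PAGE and transferred to PVDF. Blots were probed for p-Akt (Ser473) and total Akt, then 1 h with 1:5000 HRP anti-mouse IgG, with chemiluminescent detection. Densitometry was quantified against untreated control.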

HEK293 = assay: Antiproliferative activity against HEK293 cells assessed as inhibition of cell proliferation incubated for 18 hrs followed by MTT addition for 4 hrs by MTT assay; assay type: cell-based; settings: Homo sapiens; method in brief: as §1
MCF7 [8] = assay: Induction of cell cycle arrest in human MCF7 cells assessed as accumulation at S phase at 7 uM incubated for 24 hrs by propidium iodide staining based FACS assay (reference value: 45.21%); assay type: functional
MCF7 [9] = assay: Induction of cell cycle arrest in human MCF7 cells assessed as accumulation at sub-diploid phase at 7 uM incubated for 24 hrs by propidium iodide staining based FACS assay (reference value: 7.26%); assay type: functional
MCF7 [10] = assay: Induction of mitochondrial membrane potential loss in human MCF7 cells assessed as increase in JC1 dye monomer green fluorescence at 7 uM incubated for 24 hrs by JC1 dye based flow cytometry (reference value: 1.78%); assay type: functional
MCF7 [11] = assay: Induction of apoptosis in human MCF7 cells assessed as viable cells level at 7 uM incubated for 24 hrs by annexin-V and propidium iodide staining based flow cytometry (reference value: 89.58%); assay type: functional
MCF7 [12] = assay: Antiproliferative activity against human MCF7 cells assessed as inhibition of cell proliferation incubated for 18 hrs followed by MTT addition for 4 hrs by MTT assay; assay type: functional, cell-based; method in brief: as §1
MCF7 [13] = assay: Down-regulation of Bcl-2 mRNA expression in human MCF7 cells at 2 to 10 uM incubated for 24 hrs by quantitative real time PCR method; assay type: functional, cell-based; method in brief: as §2
MCF7 [14] = assay: Down-regulation of cyclin A1 mRNA expression in human MCF7 cells at 2 to 10 uM incubated for 24 hrs by quantitative real time PCR method; assay type: functional, cell-based; method in brief: as §2
MCF7 [15] = assay: Induction of apoptosis in human MCF7 cells assessed as necrotic cells level at 7 uM incubated for 24 hrs by annexin-V and propidium iodide staining based flow cytometry (reference value: 2.15%); assay type: functional
MCF7 [16] = assay: Induction of apoptosis in human MCF7 cells assessed as early apoptotic cells level at 7 uM incubated for 24 hrs by annexin-V and propidium iodide staining based flow cytometry (reference value: 6.42%); assay type: functional
MCF7 [17] = assay: Induction of cell cycle arrest in human MCF7 cells assessed as accumulation at G0/G1 phase at 7 uM incubated for 24 hrs by propidium iodide staining based FACS assay (reference value: 53.32%); assay type: functional
DU-145 [18] = assay: Induction of apoptosis in human DU145 cells assessed as necrotic cells level at 10 uM incubated for 24 hrs by annexin-V and propidium iodide staining based flow cytometry (reference value: 1.33%); assay type: functional
DU-145 [19] = assay: Induction of cell cycle arrest in human DU145 cells assessed as accumulation at G2/M phase at 5 uM incubated for 24 hrs by propidium iodide staining based FACS assay (reference value: 6.90%); assay type: functional
DU-145 [20] = assay: Induction of apoptosis in human DU145 cells assessed as early apoptotic cells level at 10 uM incubated for 24 hrs by annexin-V and propidium iodide staining based flow cytometry (reference value: 2.06%); assay type: functional
DU-145 [21] = assay: Increase in Bax protein expression in human DU145 cells at 5 to 15 uM incubated for 24 hrs by Western blotting method; assay type: functional, cell-based
Method in brief: (§4)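 DU-145 cells were exposed for 24 h and lysed in RIPA buffer. Protein was quantified by Bradford, and equal amounts were run on SDS-PAGE, transferred to PVDF and immunoblotted, with chemiluminescent detection. Bax/Bcl-2 ratio was taken from 3 densitometric scans as mean SE versus control.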

DU-145 [22] = assay: Induction of apoptosis in human DU145 cells assessed as late apoptotic cells level at 5 uM incubated for 24 hrs by annexin-V and propidium iodide staining based flow cytometry (reference value: 2.96%); assay type: functional
DU-145 [23] = assay: Induction of apoptosis in human DU145 cells assessed as necrotic cells level at 5 uM incubated for 24 hrs by annexin-V and propidium iodide staining based flow cytometry (reference value: 1.33%); assay type: functional
DU-145 [24] = assay: Potency index, ratio of IC50 for miltefosine to IC50 for test compound against human DU145 cells by MTT assay; assay type: functional
DU-145 [25] = assay: Induction of mitochondrial membrane potential loss in human DU145 cells assessed as increase in JC1 dye monomer green fluorescence at 5 uM incubated for 24 hrs by JC1 dye based flow cytometry (reference value: 2.81%); assay type: functional
DU-145 [26] = assay: Induction of cell cycle arrest in human DU145 cells assessed as accumulation at G0/G1 phase at 5 uM incubated for 24 hrs by propidium iodide staining based FACS assay (reference value: 53.66%); assay type: functional
DU-145 [27] = assay: Inhibition of AKT Ser473 phosphorylation in human DU145 cells at 15 uM incubated for 24 hrs by Western blotting method; assay type: cell-based; method in brief: as §3
DU-145 [28] = assay: Induction of apoptosis in human DU145 cells assessed as necrotic cells level at 15 uM incubated for 24 hrs by annexin-V and propidium iodide staining based flow cytometry (reference value: 1.33%); assay type: functional
DU-145 [29] = assay: Induction of mitochondrial membrane potential loss in human DU145 cells assessed as increase in JC1 dye monomer green fluorescence at 15 uM incubated for 24 hrs by JC1 dye based flow cytometry (reference value: 2.81%); assay type: functional
DU-145 [30] = assay: Induction of cell cycle arrest in human DU145 cells assessed as accumulation at G0/G1 phase at 10 uM incubated for 24 hrs by propidium iodide staining based FACS assay (reference value: 53.66%); assay type: functional
DU-145 [31] = assay: Induction of cell cycle arrest in human DU145 cells assessed as accumulation at S phase at 5 uM incubated for 24 hrs by propidium iodide staining based FACS assay (reference value: 39.44%); assay type: functional
DU-145 [32] = assay: Increase in Bax/Bcl-2 expression ratio in human DU145 cells at 15 uM incubated for 24 hrs by Western blotting method; assay type: functional, cell-based; method in brief: as §4
[33] = Antiproliferative activity against human PC3 cells assessed as inhibition of cell proliferation incubated for 18 hrs followed by MTT addition for 4 hrs by MTT assay; assay type: functional, cell-based; settings: PC-3; method in brief: as §1
DU-145 [34] = assay: Induction of apoptosis in human DU145 cells assessed as late apoptotic cells level at 10 uM incubated for 24 hrs by annexin-V and propidium iodide staining based flow cytometry (reference value: 2.96%); assay type: functional
DU-145 [35] = assay: Induction of mitochondrial membrane potential loss in human DU145 cells assessed as increase in JC1 dye monomer green fluorescence incubated for 24 hrs by JC1 dye based flow cytometry; assay type: functional, cell-based
DU-145 [36] = assay: Induction of apoptosis in human DU145 cells assessed as early apoptotic cells level at 15 uM incubated for 24 hrs by annexin-V and propidium iodide staining based flow cytometry (reference value: 2.06%); assay type: functional
DU-145 [37] = assay: Induction of cell cycle arrest in human DU145 cells assessed as accumulation at G2/M phase at 15 uM incubated for 24 hrs by propidium iodide staining based FACS assay (reference value: 6.90%); assay type: functional
DU-145 [38] = assay: Induction of apoptosis in human DU145 cells assessed as viable cells level at 5 uM incubated for 24 hrs by annexin-V and propidium iodide staining based flow cytometry (reference value: 93.65%); assay type: functional
DU-145 [39] = assay: Induction of apoptosis in human DU145 cells assessed as early apoptotic cells level at 5 uM incubated for 24 hrs by annexin-V and propidium iodide staining based flow cytometry (reference value: 2.06%); assay type: functional
DU-145 [40] = assay: Induction of apoptosis in human DU145 cells assessed as viable cells level at 15 uM incubated for 24 hrs by annexin-V and propidium iodide staining based flow cytometry (reference value: 93.65%); assay type: functional
DU-145 [41] = assay: Induction of apoptosis in human DU145 cells assessed as viable cells level at 10 uM incubated for 24 hrs by annexin-V and propidium iodide staining based flow cytometry (reference value: 93.65%); assay type: functional
DU-145 [42] = assay: Induction of cell cycle arrest in human DU145 cells assessed as accumulation at S phase at 15 uM incubated for 24 hrs by propidium iodide staining based FACS assay (reference value: 39.44%); assay type: functional
DU-145 [43] = assay: Induction of apoptosis in human DU145 cells assessed as late apoptotic cells level at 15 uM incubated for 24 hrs by annexin-V and propidium iodide staining based flow cytometry (reference value: 2.96%); assay type: functional
DU-145 [44] = assay: Induction of cell cycle arrest in human DU145 cells assessed as accumulation at G0/G1 phase at 15 uM incubated for 24 hrs by propidium iodide staining based FACS assay (reference value: 53.66%); assay type: functional
DU-145 [45] = assay: Induction of cell cycle arrest in human DU145 cells assessed as accumulation at S phase at 10 uM incubated for 24 hrs by propidium iodide staining based FACS assay (reference value: 39.44%); assay type: functional
DU-145 [46] = assay: Induction of cell cycle arrest in human DU145 cells assessed as accumulation at G2/M phase at 10 uM incubated for 24 hrs by propidium iodide staining based FACS assay (reference value: 6.90%); assay type: functional
DU-145 [47] = assay: Induction of mitochondrial membrane potential loss in human DU145 cells assessed as increase in JC1 dye monomer green fluorescence at 10 uM incubated for 24 hrs by JC1 dye based flow cytometry (reference value: 2.81%); assay type: functional
[48] = Reduction in Bcl-2 protein expression in human DU145 cells at 5 to 15 uM incubated for 24 hrs by Western blotting method; assay type: functional, cell-based; settings: DU-145

- IC50 (MDA-MB-231 [6]): 24.6 µM
- IC50 (MCF7 [12]): 7.24 µM
SMILES: CCCCCCCCCCOP(=O)(O)OCCSC(=S)N1CCCCC1
- Ratio IC50 (MCF7 [1]): 5
- Activity (MCF7 [2]): 12.76%
- IC50 [3]: 29.3 µM
- Activity (MCF7 [4]): Active
- Activity (MCF7 [5]): 0%
- inhibition (MDA-MB-231 [7]): Active
- IC50 (HEK293): 70.7 µM
- Activity (MCF7 [8]): 39.01%
- Activity (MCF7 [9]): 23.81%
- Activity (MCF7 [10]): 44.62%
- Activity (MCF7 [11]): 43.43%
- Activity (MCF7 [13]): Active
- Activity (MCF7 [14]): Active
- Activity (MCF7 [15]): 2.15%
- Activity (MCF7 [16]): 41.66%
- Activity (MCF7 [17]): 60.99%

- IC50 (MDA-MB-231 [6]): 100 µM
- IC50 (MCF7 [12]): 29 µM
SMILES: CCCCCCCCCCCCCCCCOP(=O)(O)OCCSC(=S)N1CCCCC1
- Activity (DU-145 [18]): 1.4%
- Activity (DU-145 [19]): 5.65%
- Activity (DU-145 [20]): 11.06%
- Activity (DU-145 [21]): Active
- Activity (DU-145 [22]): 2.91%
- Activity (DU-145 [23]): 1.64%
- Ratio IC50 (DU-145 [24]): 2
- Activity (DU-145 [25]): 3.68%
- Activity (DU-145 [26]): 59.09%
- inhibition (DU-145 [27]): Active
- Activity (DU-145 [28]): 2.21%
- Activity (DU-145 [29]): 9.29%
- Activity (DU-145 [30]): 61.15%
- IC50 [3]: 14.7 µM
- Activity (DU-145 [31]): 35.26%
- Activity (DU-145 [32]): Active
- IC50 [33]: 34.3 µM
- Activity (DU-145 [34]): 4.52%
- Activity (DU-145 [35]): Dose-dependent effect
- Activity (DU-145 [36]): 12.65%
- IC50 (HEK293): > 100 µM
- Activity (DU-145 [37]): 5.6%
- Activity (DU-145 [38]): 86.45%
- Activity (DU-145 [39]): 9%
- Activity (DU-145 [40]): 78.81%
- Activity (DU-145 [41]): 83.02%
- Activity (DU-145 [42]): 27.27%
- Activity (DU-145 [43]): 6.33%
- Activity (DU-145 [44]): 67.13%
- Activity (DU-145 [45]): 32.94%
- Activity (DU-145 [46]): 5.92%
- Activity (DU-145 [47]): 30.84%
- Activity [48]: Active
